Experimental data published in ChEMBL document CHEMBL1130024, “Synthesis and structure-activity relationships of 17beta-substituted 14beta-hydroxysteroid 3-(alpha-L-rhamnopyranoside)s: steroids that bind to the digitalis receptor” (J Med Chem, 1997).

target: Sodium/potassium-transporting ATPase subunit alpha-1 (Canis lupus familiaris, UniProt P50997); assay: Inhibition of [3H]ouabain binding to Digitalis receptor in dog heart microsomes
How it was run: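 Radioligand competition assay in dog heart muscle microsomes (membrane preparation), measuring [³H]ouabain binding with the test steroids present. Steroids were added in ethanol.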

Compared with `COC(C[N+](=O)[O-])[C@H]1CC[C@]2(O)[C@@H]3CC[C@@H]4C[C@@H](O[C@@H]5O[C@@H](C)[C@H](O)[C@@H](O)[C@H]5O)CC[C@]4(C)[C@H]3CC[C@]12C` (some centres not stated), `C[C@@H]1O[C@@H](O[C@H]2CC[C@@]3(C)[C@H](CC[C@@H]4[C@@H]3CC[C@]3(C)[C@H](C(O)C[N+](=O)[O-])CC[C@]43O)C2)[C@H](O)[C@H](O)[C@H]1O` (some centres not stated) is 160-fold higher in IC50: 30 nM for the first, 4730 nM for the second. The first is the more potent here.

Going from `C[C@@H]1O[C@@H](O[C@H]2CC[C@@]3(C)[C@H](CC[C@@H]4[C@@H]3CC[C@]3(C)[C@@H](CCO)CC[C@]43O)C2)[C@H](O)[C@H](O)[C@H]1O` to `CC1OC(O[C@H]2CC[C@@]3(C)[C@H](CC[C@@H]4[C@@H]3CC[C@]3(C)[C@@H](CCN)CC[C@]43O)C2)C(O)C(O)C1O` (some centres not stated), the IC50 rises from 660 nM to 1890 nM (2.9-fold).

Going from `C[C@@H]1O[C@@H](O[C@H]2CC[C@@]3(C)[C@H](CC[C@@H]4[C@@H]3CC[C@]3(C)[C@@H](CCC(=O)O)CC[C@]43O)C2)[C@H](O)[C@H](O)[C@H]1O` to `C[C@@H]1O[C@@H](O[C@H]2CC[C@@]3(C)[C@H](CC[C@@H]4[C@@H]3CC[C@]3(C)[C@@H](CC[N+](=O)[O-])CC[C@]43O)C2)[C@H](O)[C@H](O)[C@H]1O`, the IC50 falls from 230 nM to 45.5 nM (5.1-fold).

`C[C@@H]1O[C@@H](O[C@H]2CC[C@@]3(C)[C@H](CC[C@@H]4[C@@H]3CC[C@]3(C)[C@@H]5CC[C@]43OC5)C2)[C@H](O)[C@H](O)[C@H]1O` and `C[C@@H]1O[C@@H](O[C@H]2CC[C@@]3(C)[C@H](CC[C@@H]4[C@@H]3CC[C@]3(C)[C@@H](C(O)CN)CC[C@]43O)C2)[C@H](O)[C@H](O)[C@H]1O` (some centres not stated) are within 1.5-fold of each other in IC50: 2200 nM for the first, 3220 nM for the second.

First: C[C@@H]1O[C@@H](O[C@H]2CC[C@@]3(C)[C@H](CC[C@@H]4[C@@H]3CC[C@]3(C)[C@@H](/C=C/[N+](=O)[O-])CC[C@]43O)C2)[C@H](O)[C@H](O)[C@H]1O
Second: C[C@@H]1O[C@@H](O[C@H]2CC[C@@]3(C)[C@H](CC[C@@H]4[C@@H]3CC[C@]3(C)[C@@H](/C=C/C(=O)O)CC[C@]43O)C2)[C@H](O)[C@H](O)[C@H]1O
The IC50 of the first is 1.6-fold lower: 8.3 nM for the first, 13 nM for the second. The first is the more potent here.

Work on `C[C@H]1O[C@@H](O[C@H]2[C@@H](O)C[C@H](O[C@H]3[C@@H](O)C[C@H](O[C@H]4CC[C@@]5(C)[C@H](CC[C@@H]6[C@@H]5CC[C@]5(C)[C@@H](C7=CC(=O)OC7)CC[C@]65O)C4)O[C@@H]3C)O[C@@H]2C)C[C@H](O)[C@@H]1O` [DIGITOXIN] yielded an IC50 of 8 nM.

test system: not listed separately; assay: Concentration that inhibits binding of [3H]ouabain against Digitalis receptor in dog heart microsomes; Not active at a concentration > 100 uM; design: species or system Canis lupus familiaris, Microsome; call rule not given here

With `C[C@@H]1O[C@@H](O[C@H]2CC[C@@]3(C)[C@H](CC[C@@H]4[C@@H]3CC[C@]3(C)[C@@H]5CC[C@]43OC(=O)C5)C2)[C@H](O)[C@H](O)[C@H]1O` the IC50 was “Not Active”.
